Activity calls are given as the source filed them. The calls are words filed in the database; no cut-off is given here.
Tests used:
[1] = tested on: MDA-MB-435; test: Cytotoxicity against human MDA-MB-435 cells incubated for 72 hrs by MTT assay; format: functional, cell-based; details: MDA-MB-435, 72 h
How it was run: (§1)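 Cells were kept in DMEM (MDA-MB-435, MCF7, LNCaP) or RPMI (HT29, HCT116) with 10% heat-inactivated FBS and 2 mM L-glutamine, subconfluent and in exponential growth. They were seeded, allowed to adhere overnight, then exposed continuously to compound (10 mM DMSO stock) for 72 h. MTT was added to 0.3 mg/mL final for 3–4 h at 37 °C, formazan was dissolved in DMSO, and absorbance was read at 570 nm. Runs were in triplicate; IC50 came from log concentration versus percent cell kill.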

[2] = tested on: LNCaP; test: Cytotoxicity against human LNCAP cells incubated for 72 hrs by MTT assay; format: functional, cell-based; how it was run: as §1
[3] = tested on: MCF7; test: Cytotoxicity against human MCF7 cells incubated for 72 hrs by MTT assay; format: functional, cell-based; details: MCF7, 72 h; how it was run: as §1
[4] = tested on: HCT-116; test: Cytotoxicity against p53 deficient human HCT116 cells incubated for 72 hrs by MTT assay; format: functional, cell-based; details: HCT-116, 72 h; how it was run: as §1
[5] = tested on: SK-BR-3; test: Cytotoxicity against human SKBR3 cells incubated for 72 hrs by MTT assay; format: functional, cell-based; details: SK-BR-3, 72 h
[6] = target: Proto-oncogene tyrosine-protein kinase Src (Homo sapiens) (UniProt P12931); test: Inhibition of SRC at 10 uM incubated for 60 mins using poly(Glu,Tyr)4:1 substrate and 10 uM ATP by ELISA
Sequence of Proto-oncogene tyrosine-protein kinase Src (Homo sapiens) (P12931 2-536 limits assumed): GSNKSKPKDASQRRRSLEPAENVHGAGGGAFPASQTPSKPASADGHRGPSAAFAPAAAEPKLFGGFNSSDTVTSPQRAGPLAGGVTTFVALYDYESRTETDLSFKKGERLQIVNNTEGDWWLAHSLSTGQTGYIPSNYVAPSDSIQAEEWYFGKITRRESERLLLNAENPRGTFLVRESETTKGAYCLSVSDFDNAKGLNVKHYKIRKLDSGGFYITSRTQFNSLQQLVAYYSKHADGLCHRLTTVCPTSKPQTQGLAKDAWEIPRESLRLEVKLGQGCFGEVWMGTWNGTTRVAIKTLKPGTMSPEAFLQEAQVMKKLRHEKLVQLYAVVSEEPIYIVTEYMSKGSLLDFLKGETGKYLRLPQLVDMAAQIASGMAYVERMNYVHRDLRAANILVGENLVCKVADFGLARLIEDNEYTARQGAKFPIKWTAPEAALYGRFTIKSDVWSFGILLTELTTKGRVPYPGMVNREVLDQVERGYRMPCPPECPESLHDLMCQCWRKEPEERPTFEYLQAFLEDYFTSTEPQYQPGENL
How it was run: (§2)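 ELISA with Poly(Glu,Tyr)4:1 (20 μg/mL) precoated as substrate and 10 μM ATP, in 50 mM HEPES pH 7.4, 20 mM MgCl2, 0.1 mM MnCl2, 0.2 mM Na3VO4, 1 mM DTT. Compound was tested at 10 μM, in duplicate. Kinase reaction ran 60 min at 37 °C. Phosphotyrosine was detected with PY99 and HRP anti-mouse IgG, developed with o-phenylenediamine/H2O2, stopped with H2SO4 and read at 492 nm. Inhibition = [1 − A492 treated/A492 control] × 100%. References: lapatinib (ErbB2) and PP2 (Src), each at 10 μM.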

[7] = target: Vascular endothelial growth factor receptor 2 (Homo sapiens) (UniProt P35968); details: at 10 µM
Sequence of Vascular endothelial growth factor receptor 2 (Homo sapiens) (P35968 whole entry): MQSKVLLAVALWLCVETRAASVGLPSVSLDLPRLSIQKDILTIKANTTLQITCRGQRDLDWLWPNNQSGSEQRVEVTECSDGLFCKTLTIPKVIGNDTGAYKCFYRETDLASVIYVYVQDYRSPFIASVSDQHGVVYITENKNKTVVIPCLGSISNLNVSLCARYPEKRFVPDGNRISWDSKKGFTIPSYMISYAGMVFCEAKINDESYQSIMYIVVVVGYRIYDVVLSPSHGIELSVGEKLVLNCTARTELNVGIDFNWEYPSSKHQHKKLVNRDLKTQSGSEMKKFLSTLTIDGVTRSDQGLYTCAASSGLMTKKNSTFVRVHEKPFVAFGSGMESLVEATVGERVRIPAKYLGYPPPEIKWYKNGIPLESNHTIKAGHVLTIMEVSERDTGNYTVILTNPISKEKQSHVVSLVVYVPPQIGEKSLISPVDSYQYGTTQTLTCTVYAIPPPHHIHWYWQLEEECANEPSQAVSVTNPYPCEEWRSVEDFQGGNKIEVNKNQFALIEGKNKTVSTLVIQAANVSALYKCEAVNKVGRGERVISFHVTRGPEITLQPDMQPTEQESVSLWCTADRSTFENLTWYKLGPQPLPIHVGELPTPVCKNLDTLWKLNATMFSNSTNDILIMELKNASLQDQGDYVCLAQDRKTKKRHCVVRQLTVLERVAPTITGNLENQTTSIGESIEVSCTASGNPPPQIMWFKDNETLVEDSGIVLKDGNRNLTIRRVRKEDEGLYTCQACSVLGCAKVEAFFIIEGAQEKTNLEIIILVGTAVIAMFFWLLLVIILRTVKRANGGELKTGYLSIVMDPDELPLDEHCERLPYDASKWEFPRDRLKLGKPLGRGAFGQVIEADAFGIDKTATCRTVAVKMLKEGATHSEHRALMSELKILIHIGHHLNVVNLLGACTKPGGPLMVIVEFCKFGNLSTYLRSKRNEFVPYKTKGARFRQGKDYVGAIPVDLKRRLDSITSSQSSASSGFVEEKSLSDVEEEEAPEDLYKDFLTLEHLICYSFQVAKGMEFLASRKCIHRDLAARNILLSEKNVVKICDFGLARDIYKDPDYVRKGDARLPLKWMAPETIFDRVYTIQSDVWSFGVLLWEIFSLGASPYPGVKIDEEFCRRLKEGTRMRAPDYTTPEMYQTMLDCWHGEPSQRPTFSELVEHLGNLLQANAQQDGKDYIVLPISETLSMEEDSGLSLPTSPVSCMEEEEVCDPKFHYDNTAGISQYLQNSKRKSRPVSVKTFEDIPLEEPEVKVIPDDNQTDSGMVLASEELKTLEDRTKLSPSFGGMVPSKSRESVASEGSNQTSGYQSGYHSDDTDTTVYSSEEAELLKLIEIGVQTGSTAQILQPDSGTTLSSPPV

[8] = tested on: HCT-116; test: Cytotoxicity against p53 expressing human HCT116 cells incubated for 72 hrs by MTT assay; format: functional, cell-based; details: HCT-116, 72 h; how it was run: as §1
[9] = tested on: HT-29; test: Cytotoxicity against human HT-29 cells incubated for 72 hrs by MTT assay; format: functional, cell-based; details: HT-29, 72 h; how it was run: as §1
[10] = target: T1, Human immunodeficiency virus type 1 integrase (Human immunodeficiency virus 1, UniProt Q7ZJM1); test: Inhibition of HIV1 integrase strand transfer activity using [32P]-labeled linear oligonucleotide substrate
T1 sequence (Q7ZJM1 whole entry): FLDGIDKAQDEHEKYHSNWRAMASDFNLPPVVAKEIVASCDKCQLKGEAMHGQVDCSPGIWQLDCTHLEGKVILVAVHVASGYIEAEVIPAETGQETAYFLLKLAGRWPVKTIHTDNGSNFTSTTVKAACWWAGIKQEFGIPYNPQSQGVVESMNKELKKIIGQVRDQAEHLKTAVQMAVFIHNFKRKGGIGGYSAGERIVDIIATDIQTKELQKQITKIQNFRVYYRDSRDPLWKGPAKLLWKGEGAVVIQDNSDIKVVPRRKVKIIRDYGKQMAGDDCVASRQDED

[11] = Therapeutic index, ratio of CC50 for human C8166 cells to EC50 for HIV1 3B; format: cell-based; details: read-out: Ratio CC50/EC50
How it was run: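 Therapeutic index was calculated as the C8166 MTT CC50 divided by the HIV-1 IIIB syncytium-reduction EC50.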

[12] = tested on: Human immunodeficiency virus 1; test: Antiviral activity against HIV1 3B infected in human C8166 cells assessed as reduction in virus-induced cytopathogenicity measured after 3 days by syncytium reduction assay; format: functional, organism-based; details: Human immunodeficiency virus 1, 3B, C8166, 72 h
How it was run: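 C8166 cells (4 × 10⁵ mL⁻¹), grown in RPMI-1640 with 10% heat-inactivated FCS and kept in log phase, infected with HIV-1 IIIB at MOI 0.06 in the presence of serial compound dilutions. AZT served as positive control. After 3 days, syncytia were counted by inverted microscope. EC50 was derived from percent inhibition of syncytium number relative to infected control.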

[13] = target: T1, Human immunodeficiency virus type 1 integrase; test: Inhibition of HIV1 integrase 3'-processing activity using [32P]-labeled linear oligonucleotide substrate
[14] = Toxicity against human C8166 cells incubated for 72 hrs by MTT assay; format: cell-based
How it was run: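 C8166 cells were seeded with serial compound dilutions in triplicate and incubated at 37 °C, 5% CO2 for 72 h. MTT (5 mg/mL in PBS) was added for 4 h, and formazan was dissolved in 50% DMF-20% SDS. Absorbance was read at 595/630 nm. CC50 was taken from the dose-response curve.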

[15] = target: Receptor tyrosine-protein kinase erbB-2 (Homo sapiens) (UniProt P04626); test: Inhibition of ErbB2 at 10 uM incubated for 60 mins using poly(Glu,Tyr)4:1 substrate and 10 uM ATP by ELISA; how it was run: as §2
Sequence of Receptor tyrosine-protein kinase erbB-2 (Homo sapiens) (P04626 whole entry): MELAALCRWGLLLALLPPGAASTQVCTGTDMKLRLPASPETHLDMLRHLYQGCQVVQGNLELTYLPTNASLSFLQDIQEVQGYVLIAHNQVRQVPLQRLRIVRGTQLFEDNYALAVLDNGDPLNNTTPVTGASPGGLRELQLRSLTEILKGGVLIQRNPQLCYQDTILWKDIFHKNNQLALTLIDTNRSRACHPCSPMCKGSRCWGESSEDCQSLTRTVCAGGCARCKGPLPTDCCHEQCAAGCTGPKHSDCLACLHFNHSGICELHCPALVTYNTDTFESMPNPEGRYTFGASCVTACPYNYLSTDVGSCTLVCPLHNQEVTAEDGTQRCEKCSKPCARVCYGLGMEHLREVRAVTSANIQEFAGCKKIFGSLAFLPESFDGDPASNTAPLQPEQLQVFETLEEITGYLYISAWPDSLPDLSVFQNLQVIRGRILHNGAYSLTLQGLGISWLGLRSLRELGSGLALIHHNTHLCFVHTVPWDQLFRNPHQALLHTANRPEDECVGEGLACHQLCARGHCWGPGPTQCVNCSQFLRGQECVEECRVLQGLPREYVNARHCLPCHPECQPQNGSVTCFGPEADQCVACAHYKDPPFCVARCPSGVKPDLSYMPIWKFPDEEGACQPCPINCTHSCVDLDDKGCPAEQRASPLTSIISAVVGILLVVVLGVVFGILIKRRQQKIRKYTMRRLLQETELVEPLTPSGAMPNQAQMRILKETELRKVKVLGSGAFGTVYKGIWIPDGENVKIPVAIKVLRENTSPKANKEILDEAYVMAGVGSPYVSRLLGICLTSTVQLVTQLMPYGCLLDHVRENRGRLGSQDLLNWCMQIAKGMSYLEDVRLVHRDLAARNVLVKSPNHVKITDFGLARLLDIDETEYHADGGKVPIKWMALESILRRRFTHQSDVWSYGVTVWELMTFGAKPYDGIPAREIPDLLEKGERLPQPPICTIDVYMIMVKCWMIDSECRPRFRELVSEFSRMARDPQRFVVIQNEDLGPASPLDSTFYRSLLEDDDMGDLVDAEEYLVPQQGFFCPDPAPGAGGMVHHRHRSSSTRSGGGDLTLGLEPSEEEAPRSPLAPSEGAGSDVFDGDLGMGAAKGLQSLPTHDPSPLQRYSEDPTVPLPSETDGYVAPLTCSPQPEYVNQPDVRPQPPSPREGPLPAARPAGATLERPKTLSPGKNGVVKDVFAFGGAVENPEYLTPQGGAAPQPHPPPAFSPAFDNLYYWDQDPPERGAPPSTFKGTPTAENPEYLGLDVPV

[16] = tested on: MDA-MB-435; test: Inhibition of colony formation in human MDA-MB-435 cells at 10 uM treated continuously for 7 days by crystal violet staining based colony formation assay; format: functional, cell-based
How it was run: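 MDA-MB-435 cells (500 per well) were adhered overnight and treated with compound at 10 μM, or across a dose range. The methods describe a 24 h treatment, then PBS washing and 7–10 days regrowth; the figure legend describes continuous 7-day treatment. Colonies were fixed and stained with 2% crystal violet containing 1% glutaraldehyde, then imaged.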

| Compound | IC50 [1] | IC50 [2] | IC50 [3] | IC50 [4] | IC50 [5] | inhibition [6] | inhibition [7] | IC50 [8] | IC50 [9] | IC50 [10] | selectivity ratio [11] | EC50 [12] | IC50 [13] | CC50 at 72 h [14] | inhibition [15] | inhibition [16] |
| --- | --- | --- | --- | --- | --- | --- | --- | --- | --- | --- | --- | --- | --- | --- | --- | --- |
| NCCCNc1c(C(=O)NCc2ccc(F)cc2)ncc2cccnc12 | 16 µM | > 10 µM | > 10 µM | > 10 µM | > 10 µM | 15% | 10% | > 10 µM | > 10 µM |  |  |  |  |  |  |  |
| C[C@H](CO)Nc1nc(C(=O)NCc2ccc(F)cc2)c(O)c2ncccc12 | > 20 µM |  |  |  |  |  |  |  |  | 0.2 µM | 1330 | 0.052 µM | 6.9 µM | 69 µM |  |  |
| O=C(NCc1ccc(F)cc1)c1nc(Br)c2cccnc2c1N1CCNCC1 | 8 µM | 4.5 µM | 7 µM | > 10 µM | 6 µM | 29% | 4% | > 10 µM | 10 µM |  |  |  |  |  |  |  |
| O=C(NCc1ccc(F)cc1)c1nc(N2CCCCS2(=O)=O)c2cccnc2c1O | 6 µM |  | 2 µM | 2 µM |  | 13% |  | 2 µM |  | 0.3 µM | 26400 | 0.005 µM | 11 µM | 132 µM | 8% |  |
| Cc1ccc(S(=O)(=O)Oc2c(C(=O)NCc3ccc(F)cc3)nc(Br)c3cccnc23)cc1 | > 20 µM |  |  | > 20 µM |  |  |  | > 20 µM |  | 31 µM | 6.2 | 5.01 µM | > 111 µM | 31 µM |  |  |
| CS(=O)(=O)Oc1c(C(=O)NCc2ccc(F)cc2)nc(Br)c2cccnc12 | > 20 µM |  |  | > 20 µM |  |  |  | > 20 µM |  | 13 µM | 4 | 11.8 µM | > 111 µM | 48 µM |  |  |
| O=C(NCc1ccc(F)cc1)c1nc(Br)c2cccnc2c1O | 15 µM |  |  | > 20 µM |  |  |  | > 20 µM |  | 0.5 µM | 7.2 | 11.1 µM | 14 µM | 80 µM |  |  |
| O=C(NCc1ccc(F)cc1)c1nc(NCCO)c2cccnc2c1O | > 20 µM |  |  |  |  |  |  |  |  | 0.3 µM | 3140 | 0.029 µM | 9.5 µM | 91 µM |  |  |
| NCCCCCCNc1c(C(=O)NCc2ccc(F)cc2)nc(Br)c2cccnc12 | 6 µM | 8 µM | 2 µM | > 10 µM | 3 µM | 18% | 0% | 7 µM | 5 µM |  |  |  |  |  |  | Active |
| O=CNCCCCCCNc1nc(C(=O)NCc2ccc(F)cc2)c(O)c2ncccc12 | 16 µM |  | 19 µM | 6 µM |  | 23% |  | 4 µM |  | 0.2 µM | 7370 | 0.027 µM | 6 µM | 199 µM | 11% |  |
| O=C(NCc1ccc(F)cc1)c1nc(Br)c2cccnc2c1NCCO | > 20 µM |  |  | > 20 µM |  |  |  | > 20 µM |  | 69 µM | 4.8 | 48.9 µM | > 100 µM | 232 µM |  |  |
| CS(=O)(=O)NCCCN(c1nc(C(=O)NCc2ccc(F)cc2)c(O)c2ncccc12)S(C)(=O)=O | > 20 µM |  | > 20 µM | 7 µM |  |  |  | 15 µM |  | 0.7 µM | 21300 | 0.003 µM | 34 µM | 64 µM |  |  |
| CS(=O)(=O)NCCCCCCN(c1nc(C(=O)NCc2ccc(F)cc2)c(O)c2ncccc12)S(C)(=O)=O | 20 µM |  | 7 µM | 4 µM |  |  |  | 3 µM |  | 0.7 µM | 18500 | 0.002 µM | 11 µM | 37 µM |  |  |
| CN(C)CCCNc1c(C(=O)NCc2ccc(F)cc2)nc(Br)c2cccnc12 | 7 µM | 8 µM | 7 µM | > 10 µM | 1 µM | 17% | 0% | > 10 µM | 6 µM |  |  |  |  |  |  |  |
| O=C(NCc1ccc(F)cc1)c1nc(Br)c2cccnc2c1NC1CCNCC1 | 7 µM | 6 µM | 3 µM | 6 µM | 1 µM | 9% | 0% | 9.2 µM | 4 µM |  |  |  |  |  | 1% | Active |
| C[C@@H](CO)Nc1nc(C(=O)NCc2ccc(F)cc2)c(O)c2ncccc12 | > 20 µM |  |  |  |  |  |  |  |  | 0.3 µM | 4650 | 0.023 µM | 7.8 µM | 107 µM |  |  |
| O=C(NCc1ccc(F)cc1)c1nc(NCCc2c[nH]c3ccccc23)c2cccnc2c1O | 13 µM |  | 12 µM |  |  |  |  |  |  | 1 µM | 114 | 0.368 µM | 14 µM | 42 µM |  |  |
| Nc1ccc(Nc2c(C(=O)NCc3ccc(F)cc3)nc(Br)c3cccnc23)cc1 | 7 µM | 7 µM | 4 µM | 7 µM | 4 µM | 7% | 8% | 10 µM | > 10 µM |  |  |  |  |  | 1% |  |
